≈ marks a conversion by molar mass, not a printed value.
Legend:
Escherichia coli [1] = assay: Antibacterial activity against Escherichia coli BL21 (DE3) assessed as zone of growth inhibition at 10 mmol incubated for overnight by disc diffusion method; type: functional; conditions: dose 10 mM; time 12 hrs
How it was run: (§1)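 Overnight LB cultures (37 °C, 200 rpm), 150 µL spread on LB agar. 15 µL of compound (10 mM stock in DMSO) was applied to 6 mm filter paper disks, with DMSO as negative and CHIR-090 as positive control. Plates were incubated overnight at 37 °C and the diameter of the growth-inhibition zone was measured. At least three runs on separate days.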

Escherichia coli [2] = assay: Antibacterial activity against Escherichia coli D22 assessed as zone of growth inhibition at 10 mmol incubated for overnight by disc diffusion method; type: functional; conditions: dose 10 mM; time 12 hrs; how it was run: as §1
Escherichia coli [3] = assay: Antibacterial activity against Escherichia coli BL21 (DE3) assessed as prevention of visible growth incubated for 20 hrs by two-fold serial microbroth dilution method; type: functional
How it was run: (§2)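 Broth microdilution in LB with 5% DMSO. Overnight cultures (LB, 37 °C, 200 rpm) were diluted 1:100 and added to a twofold compound dilution series in DMSO, giving 5·10^6 cfu·mL⁻¹ and final compound 64 to 0.25 µg·mL⁻¹. Plates were incubated 20 h at 37 °C. MIC was taken as the lowest concentration with no visible growth. At least three runs on separate days.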

Escherichia coli [4] = assay: Antibacterial activity against Escherichia coli D22 incubated assessed as prevention of visible growth for 20 hrs by two-fold serial microbroth dilution method; type: functional; how it was run: as §2
[5] = Inhibition of LpxC C63A mutant in Escherichia coli […] preincubated for 30 mins followed by incubation for 10 mins by spectrophotometric analysis

SMILES | inhibition zone (IZ) (Escherichia coli [1]) [mm] | inhibition zone (IZ) (Escherichia coli [2]) [mm] | MIC (Escherichia coli [3]) [µg/mL] | MIC (Escherichia coli [4]) [µg/mL] | IC50 [5] [µM]
O=C(CO[C@H](Cn1ccnn1)c1ccc(C#Cc2ccccc2)cc1)NO | <6 | 21 | > 64 | 1 (≈ 2.76 µM) | 36
O=C(CO[C@@H](Cn1cc(-c2ccccc2)nn1)c1ccc(C#Cc2ccccc2)cc1)NO | <6 | 8.7 | > 64 | 32 (≈ 73 µM) | > 200
O=C(CO[C@H](Cn1nncc1-c1ccccc1)c1ccc(C#Cc2ccccc2)cc1)NO | <6 | 10.7 | > 64 | 8 (≈ 18.2 µM) | > 20
O=C(CO[C@H](Cn1cc(-c2ccccc2)nn1)c1ccc(C#Cc2ccccc2)cc1)NO | <6 | 12.3 | > 64 | 0.25 (≈ 0.57 µM) | 10.4
O=C(CO[C@@H](Cn1ccnn1)c1ccc(C#Cc2ccccc2)cc1)NO | <6 | 11 | > 64 | ≥ 32 | > 200
C[C@@H](O)[C@H](NC(=O)c1ccc(C#Cc2ccc(CN3CCOCC3)cc2)cc1)C(=O)NO | 31.7 | 37.5 | 0.25 (≈ 0.571 µM) | 0.031 (≈ 0.0709 µM) | 0.076
O=C(CO[C@H](CO)c1ccc(C#Cc2ccccc2)cc1)NO | 9.5 | 20.5 | 64 (≈ 206 µM) | 1 (≈ 3.21 µM) | 86.2
O=C(CO[C@H](Cn1nncc1CO)c1ccc(C#Cc2ccccc2)cc1)NO | 10.3 | 29.5 | > 64 | 1 (≈ 2.55 µM) | 23.4
O=C(CO[C@H](Cn1cc(CO)nn1)c1ccc(C#Cc2ccccc2)cc1)NO | <6 | 20.7 | > 64 | 4 (≈ 10.2 µM) | 8.5
O=C(CO[C@H](Cn1ccnn1)c1ccc(OCc2ccccc2)cc1)NO | <6 | 15 | > 64 | > 64 | > 200
O=C(CO[C@@H](CO)c1ccc(C#Cc2ccccc2)cc1)NO | <6 | 13 | > 64 | 32 (≈ 103 µM) | > 200
O=C(CO[C@H](Cn1cc(-c2ccccc2)nn1)c1ccc(OCc2ccccc2)cc1)NO | <6 | 10 | > 64 | 32 (≈ 72 µM) | > 200

— ChEMBL document CHEMBL4725237, “Synthesis and biological evaluation of triazolyl-substituted benzyloxyacetohydroxamic acids as LpxC inhibitors” (Bioorg Med Chem, 2020)
